14 compounds from ChEMBL document CHEMBL2046402, “The First Dual ChE/FAAH Inhibitors: New Perspectives for Alzheimer's Disease?” (ACS Med Chem Lett, 2012) can be followed below.

Each structure is given as a SMILES string.

In assay [1] the target is T1, Fatty-acid amide hydrolase 1 (Rattus norvegicus, UniProt P97612).
T1 sequence (P97612 whole entry): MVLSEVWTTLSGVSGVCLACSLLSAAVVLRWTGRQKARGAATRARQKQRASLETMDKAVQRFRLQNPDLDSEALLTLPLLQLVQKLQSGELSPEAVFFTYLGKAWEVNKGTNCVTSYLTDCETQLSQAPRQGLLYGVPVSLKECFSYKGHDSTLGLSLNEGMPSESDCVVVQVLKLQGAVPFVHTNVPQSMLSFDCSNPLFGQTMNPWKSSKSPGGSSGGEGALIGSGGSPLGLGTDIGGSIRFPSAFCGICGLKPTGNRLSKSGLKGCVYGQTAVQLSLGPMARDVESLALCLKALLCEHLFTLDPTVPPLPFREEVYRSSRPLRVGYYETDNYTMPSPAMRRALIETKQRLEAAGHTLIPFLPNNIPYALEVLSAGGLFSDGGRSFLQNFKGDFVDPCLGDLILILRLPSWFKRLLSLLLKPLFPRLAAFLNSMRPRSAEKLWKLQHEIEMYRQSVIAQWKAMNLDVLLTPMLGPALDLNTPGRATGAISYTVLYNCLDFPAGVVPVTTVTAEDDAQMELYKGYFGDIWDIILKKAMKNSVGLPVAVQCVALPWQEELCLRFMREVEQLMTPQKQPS
In words: Inhibition of FAAH in rat brain membranes assessed as hydrolysis of [14C]-anandamide after 30 mins. Format: cell membranes. The procedure, abridged: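 Rat brain membrane FAAH; activity read as hydrolysis of anandamide, with the inhibitor added without preincubation (pit = 0). Values are reported as IC50.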

Assay [2] addresses T2, Acetylcholinesterase (Homo sapiens, UniProt P22303). In words: Inhibition of human recombinant AChE using acetylthiocholine iodide as substrate preincubated for 120 mins before substrate addition by Ellman's method. Background: DTNB colorimetry detects thiols as they appear.
Assay [3] addresses T3, Fatty-acid amide hydrolase 1 (Homo sapiens, UniProt O00519).
T3 sequence (O00519 whole entry): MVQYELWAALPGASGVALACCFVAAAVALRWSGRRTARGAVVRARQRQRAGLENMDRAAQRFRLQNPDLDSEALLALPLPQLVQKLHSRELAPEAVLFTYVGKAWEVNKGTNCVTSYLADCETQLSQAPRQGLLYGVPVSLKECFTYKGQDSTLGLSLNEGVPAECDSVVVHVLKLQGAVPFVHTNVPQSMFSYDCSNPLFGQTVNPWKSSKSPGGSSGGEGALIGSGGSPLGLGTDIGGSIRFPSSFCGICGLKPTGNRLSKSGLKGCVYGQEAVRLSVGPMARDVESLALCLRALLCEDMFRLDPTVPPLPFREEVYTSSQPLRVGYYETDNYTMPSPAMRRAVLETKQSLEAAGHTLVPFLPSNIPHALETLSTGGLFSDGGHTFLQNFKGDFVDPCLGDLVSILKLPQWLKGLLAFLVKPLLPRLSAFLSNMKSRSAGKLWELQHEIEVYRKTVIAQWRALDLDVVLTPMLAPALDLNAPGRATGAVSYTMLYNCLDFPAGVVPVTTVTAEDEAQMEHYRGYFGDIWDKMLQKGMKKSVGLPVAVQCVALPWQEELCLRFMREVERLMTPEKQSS
In words: Inhibition of human recombinant FAAH in assessed as hydrolysis of [14C]-anandamide preincubated for 20 mins before [14C]-anandamide addition measured after 30 mins. In outline: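 Human recombinant FAAH; the inhibitor was preincubated for 20 min before anandamide hydrolysis was measured. Values are reported as IC50.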

The target of assay [4] is T1, Fatty-acid amide hydrolase 1. In words: Inhibition of FAAH in rat brain membranes assessed as hydrolysis of [14C]-anandamide preincubated for 20 mins before [14C]-anandamide addition measured after 30 mins. The assay is classed as cell membranes. The procedure, abridged: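 Rat brain membrane FAAH; the inhibitor was preincubated with the enzyme for 20 min before anandamide hydrolysis was measured. Values are reported as IC50.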

Assay [5] concerns the target T4, Cholinesterase (Homo sapiens, UniProt P06276). In words: Inhibition of human serum BuChE using butyrylthiocholine iodide as substrate preincubated for 15 mins before substrate addition by Ellman's method.
Assay [6] has as its target T2, Acetylcholinesterase. In words: Inhibition of human recombinant AChE using acetylthiocholine iodide as substrate by Ellman's method. The conditions noted are these: TDE = time-dependent effect.
For assay [7], the target named is T4, Cholinesterase. In words: Inhibition of human serum BuChE using butyrylthiocholine iodide as substrate by Ellman's method. The conditions noted are these: TDE = time-dependent effect.
Assay [8] has as its target T2, Acetylcholinesterase. In words: Reversible inhibition of human recombinant AChE using acetylthiocholine iodide as substrate assessed as recovery of enzyme activity after 48 hrs by Ellman's method. Set-up: scale not given: the % may be the effect or the level left.
Assay [9] deals with T4, Cholinesterase. In words: Reversible inhibition of human serum BuChE using butyrylthiocholine iodide as substrate assessed as recovery of enzyme activity after 48 hrs by Ellman's method. On the set-up: scale not given: the % may be the effect or the level left.

T2 sequence (P22303 whole entry): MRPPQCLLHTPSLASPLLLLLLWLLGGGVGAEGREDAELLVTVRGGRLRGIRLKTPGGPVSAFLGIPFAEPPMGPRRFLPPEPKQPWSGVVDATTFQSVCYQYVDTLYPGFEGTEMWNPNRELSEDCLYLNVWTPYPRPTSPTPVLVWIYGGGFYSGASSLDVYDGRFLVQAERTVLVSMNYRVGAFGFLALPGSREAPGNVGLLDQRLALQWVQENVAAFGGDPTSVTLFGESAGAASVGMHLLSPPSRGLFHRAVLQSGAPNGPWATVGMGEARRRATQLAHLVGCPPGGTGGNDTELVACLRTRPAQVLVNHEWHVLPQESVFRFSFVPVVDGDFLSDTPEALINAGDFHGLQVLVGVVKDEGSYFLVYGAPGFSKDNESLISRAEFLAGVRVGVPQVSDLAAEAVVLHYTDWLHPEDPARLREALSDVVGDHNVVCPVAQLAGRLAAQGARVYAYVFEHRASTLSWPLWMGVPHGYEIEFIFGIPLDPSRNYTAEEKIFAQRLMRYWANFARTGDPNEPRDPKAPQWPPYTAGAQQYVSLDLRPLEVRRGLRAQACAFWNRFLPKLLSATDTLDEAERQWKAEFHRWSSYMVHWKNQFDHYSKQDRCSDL
T4 sequence (P06276 whole entry): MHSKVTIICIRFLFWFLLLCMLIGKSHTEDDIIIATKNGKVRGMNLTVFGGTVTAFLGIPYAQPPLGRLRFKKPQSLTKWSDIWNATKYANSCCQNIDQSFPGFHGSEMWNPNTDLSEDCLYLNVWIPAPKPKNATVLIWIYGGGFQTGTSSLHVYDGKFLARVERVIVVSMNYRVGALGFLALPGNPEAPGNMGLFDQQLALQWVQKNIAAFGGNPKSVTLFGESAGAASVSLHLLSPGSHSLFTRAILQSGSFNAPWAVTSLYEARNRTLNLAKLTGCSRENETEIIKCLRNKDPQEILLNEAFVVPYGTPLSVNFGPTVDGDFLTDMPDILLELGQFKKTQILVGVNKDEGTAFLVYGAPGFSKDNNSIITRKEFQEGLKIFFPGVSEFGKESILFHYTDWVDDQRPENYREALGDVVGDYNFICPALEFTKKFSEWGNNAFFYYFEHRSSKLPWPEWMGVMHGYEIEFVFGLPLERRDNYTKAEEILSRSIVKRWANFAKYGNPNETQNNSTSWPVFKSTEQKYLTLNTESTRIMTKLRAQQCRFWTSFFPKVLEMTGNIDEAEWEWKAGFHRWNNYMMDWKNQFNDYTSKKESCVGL

A word on the IC50: it is the concentration that inhibits the measured activity by half. As for `CCCCNC(=O)Oc1cccc(CN(C)CCCOc2ccc3ccc(=O)oc3c2)c1`, the IC50 in assay [1] was 8680 nM.

On to `CN(CCCOc1ccc2c(=O)c3cccnc3oc2c1)Cc1cccc(OC(=O)NCCCCCc2ccccc2)c1`, for which the 50% inhibitory concentration (IC50) at Acetylcholinesterase [2] turned out to be 89.5 nM; in assay [3], 520 nM; in [1] it was 370 nM; in [4] it was 40 nM; on Cholinesterase [5] it was 1.71 nM. The inhibition entry at Acetylcholinesterase [6] and on Cholinesterase [7] was “tde” each time.

Consider `CCCCNC(=O)Oc1cccc(CN(C)CCCOc2ccc3c(=O)c4cccnc4oc3c2)c1`, for which the 50% inhibitory concentration (IC50) in assay [1] amounted to 4230 nM; in [4], 1400 nM.

In the case of `CCCCCCCNC(=O)Oc1cccc(CN(C)CCCOc2ccc3c(=O)c4ccccc4oc3c2)c1`, the values for the IC50 in assay [1] and in assay [4] were 3620 nM and 110 nM, respectively.

Regarding `CN(CCCOc1ccc2ccc(=O)oc2c1)Cc1cccc(OC(=O)NCCCCCCCN2CCOCC2)c1`, the IC50 on Acetylcholinesterase [2] came to 119 nM; in assay [3], 14800 nM; in assay [1] it was 5590 nM; in assay [4], 1820 nM; at Cholinesterase [5], 11.2 nM. For the same compound, the inhibition entry at Acetylcholinesterase [6] and at Cholinesterase [7] was “tde” throughout.

Consider `CCCCCCNC(=O)Oc1cccc(CN(C)CCCOc2ccc3c(=O)c4ccccc4oc3c2)c1`, for which the IC50 came out at 4290 nM in [1] and 290 nM in assay [4].

Take `CNC(=O)Oc1cccc(CN(C)CCCCCCCOc2ccc(-c3cc4ccccc4oc3=O)cc2)c1`: in [1], the IC50 worked out at 9200 nM.

For `CCCCCCCNC(=O)Oc1cccc(CN(C)CCCOc2ccc3c(=O)cc(-c4ccccc4)oc3c2)c1`, the IC50 in assay [1] came to 6810 nM.

On to `CN(CCCOc1ccc2ccc(=O)oc2c1)Cc1cccc(OC(=O)NCCCCCc2ccccc2)c1`, for which the IC50 on Acetylcholinesterase [2] was 74.9 nM; in assay [3], 2260 nM; in assay [1] it was 280 nM; in [4] it was 50 nM; against Cholinesterase [5] it was 1.57 nM. Moreover, the inhibition result on Acetylcholinesterase [6] and at Cholinesterase [7] was “tde” each time. The values for the Activity at Acetylcholinesterase [8] and at Cholinesterase [9] were 30% and 83%, respectively.

As to `CCCCCCCNC(=O)Oc1cccc(CN(C)CCCOc2ccc3c(=O)c4cccnc4oc3c2)c1`, the results for the IC50 in assay [1] and in assay [4] were 2210 nM and 400 nM, respectively.

As for `CCCCNC(=O)Oc1cccc(CN(C)CCCOc2ccc3c(=O)cc(-c4ccccc4)oc3c2)c1`, the IC50 is 5540 nM in [1] and 800 nM in assay [4].

Take `CCCCCCCNC(=O)Oc1cccc(CN(C)CCCOc2ccc3ccc(=O)oc3c2)c1`: the IC50 was determined as 620 nM in assay [1] and 170 nM in assay [4].

Regarding `CN(CCCOc1ccc2c(=O)c3cccnc3oc2c1)Cc1cccc(OC(=O)NCCCCCCCN2CCOCC2)c1`, the IC50 at Acetylcholinesterase [2] is 139 nM; in [3] it was 39000 nM; in assay [1], 4310 nM; in assay [4], 2710 nM; on Cholinesterase [5] it was 27.6 nM. Also, the inhibition result on Acetylcholinesterase [6] and at Cholinesterase [7] was “tde” throughout.

Regarding `CCCNC(=O)Oc1cccc(CN(C)CCCOc2ccc3c(=O)c4ccccc4oc3c2)c1`, the IC50 in assay [1] stood at 9280 nM; in assay [4] it was 100 nM.
